In the library only some 5.3% were active in any assay of this set; here they are far more common.
Beta cell apopt = beta cell apoptosis inhibition. INS-1E cytokine-induced death, ATP luminescence, 48 h; percent of positive-control rescue, neutral wells zero. protection from apoptosis, % (test concentration not listed). 0.8% of 300,000 active. AID 435005;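 active = Every replicate reaches about 75%, or at least half do and their mean reaches it too, limit read from the data; inconclusive = At least half of replicates reach the limit but their mean does not; inactive = Under half of replicates reach the limit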;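 also: 0% = cytokine-treated negative control wells and 100% = positive control rescue; higher means more ATP so stronger rescue from cytokine killing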
CSC inhib = cancer stem cell inhibition. cancer stem cell-like cells viability, luminescence. inhibition, % at 7.5 µM. 1.1% of 300,000 active. AID 2717; in the data active = inhibition above about 75%; inconclusive = no clear call, values can overlap the other calls; tested in HMLE shEcad cells
Calb FLC = C. albicans growth modulation with fluconazole; C. albicans CaCi-2 (fluconazole-resistant clinical isolate) + fluconazole, Alamar Blue growth, 48 h; growth inhibition, % (no concentration beside the values); 0.57% of 300,000 active; AID 1979;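 active = growth inhibition above about 58% in most replicates, limit read from the data, passing the limit was not always enough; inconclusive = exactly half the replicates above a set limit; inactive = most replicates below a set limit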;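 also: all wells also contain fluconazole at 8 µg/ml as a sub-toxic cotreatment; 0% = median of DMSO wells and 100% = median of geldanamycin control wells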
NLRP3 yeast inh = NALP3 inhibition in yeast. 0.39% of 330,000 active. AID 2825. inhibition, % at 10 µM. Yeast reconstituted NLRP3/ASC/caspase-1, beta-gal luminescence, 24 h;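 active = inhibition of 50% or more; inactive = inhibition below 50%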;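 also: plate controls were induced DMSO wells for no effect and uninduced yeast grown without galactose for full effect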
Mdm2 MdmX PPI = inhibitors of human Mdm2/MdmX interaction | O15151+Q00987 | SaOS-2 split-luciferase Mdm2/MdmX complementation, luminescence | inhibition, % at 8 µM | 3% of 330,000 active | AID 485346;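 active = inhibition of at least 50% at 8 µM in the primary screen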
Target sequence (O15151 whole entry, looked up): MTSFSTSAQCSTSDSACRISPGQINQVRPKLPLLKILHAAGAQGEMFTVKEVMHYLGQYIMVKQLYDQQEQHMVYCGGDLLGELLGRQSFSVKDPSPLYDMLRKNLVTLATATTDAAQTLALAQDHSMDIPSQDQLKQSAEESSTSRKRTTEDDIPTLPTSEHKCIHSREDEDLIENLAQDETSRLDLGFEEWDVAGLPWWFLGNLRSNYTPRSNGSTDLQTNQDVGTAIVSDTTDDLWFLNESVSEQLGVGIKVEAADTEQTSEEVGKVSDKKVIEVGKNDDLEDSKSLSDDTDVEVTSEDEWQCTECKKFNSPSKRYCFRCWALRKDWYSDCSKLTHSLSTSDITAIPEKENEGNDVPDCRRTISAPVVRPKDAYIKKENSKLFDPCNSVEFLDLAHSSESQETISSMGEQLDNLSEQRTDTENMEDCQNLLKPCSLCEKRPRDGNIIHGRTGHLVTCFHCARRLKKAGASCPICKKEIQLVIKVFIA
Target sequence (Q00987 whole entry, looked up): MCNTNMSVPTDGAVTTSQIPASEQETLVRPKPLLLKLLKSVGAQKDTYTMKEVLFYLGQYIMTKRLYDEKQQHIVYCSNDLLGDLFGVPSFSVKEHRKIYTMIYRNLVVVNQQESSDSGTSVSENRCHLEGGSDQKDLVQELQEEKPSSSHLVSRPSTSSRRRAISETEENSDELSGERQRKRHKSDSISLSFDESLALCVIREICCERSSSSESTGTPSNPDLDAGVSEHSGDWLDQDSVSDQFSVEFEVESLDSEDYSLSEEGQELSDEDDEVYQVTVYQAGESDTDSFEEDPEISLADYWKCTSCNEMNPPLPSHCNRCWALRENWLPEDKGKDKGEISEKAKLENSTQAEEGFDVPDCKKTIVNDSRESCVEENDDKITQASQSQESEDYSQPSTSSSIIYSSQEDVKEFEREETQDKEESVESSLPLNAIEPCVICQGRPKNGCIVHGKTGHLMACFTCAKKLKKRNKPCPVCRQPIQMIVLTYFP
T cruzi inh = T. cruzi replication inhibition; T. cruzi beta-gal in NIH3T3, luminescence, 90 h; inhibition, % (concentration not given with the values); 1.4% of 300,000 active;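 active = mean inhibition across valid replicates above about 55%, limit read from the data; inconclusive = mean below that limit but half or more replicates reach it; inactive = mean below it, under half of replicates reach it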;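 also: signal also drops with host cell toxicity which is not excluded here; 0% = plate median of DMSO wells and 100% = zero luminescence signal; higher percent means less beta-gal luminescence so fewer parasites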
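Incubation – ≥90 h infection period, 3 h prior cell attachment · System – NIH/3T3 fibroblasts plus reporter T. cruzi · Doses – compound pinned at 50 nL/well, DMSO · Read-out basis – percent inhibition of parasite-derived β-gal signal · Signal – luminescent β-galactosidase signal after 60 min lysis · Also added – 5000 T. cruzi trypomastigotes/well · Medium – Low-serum DMEM with 2% FBS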
* hit, by the source's call; ? = inconclusive; . = not tested or not shown.

SMILES	Beta cell apopt	CSC inhib	Calb FLC	NLRP3 yeast inh	Mdm2 MdmX PPI	T cruzi inh
CC(=O)C1=C(c2ccc(Br)cc2)C(=O)c2ccccc2C1=O	107.2*	113.9*	71.4	.	.	55.0*
COCCNC(=O)c1onc(CSc2cccc(Cl)c2)c1C(=O)O	-8.2	-3.6	-4.6	11.4	18.9	-6.3
Cc1ccc(N(C(=O)CNC(=O)c2ccco2)C(C(=O)NC2CCCCC2)c2cccnc2)cc1F (stereo not given)	-0.7	.	-11.0	9.1	-3.7	-10.7
Cc1ccc(-n2nnnc2SCC(=O)c2cc(C)n(-c3cc(C)on3)c2C)c(C)c1	-5.9	140.4*	0.1	11.6	40.2	11.8
Cc1cccc(NS(=O)(=O)c2ccc(C(=O)N3CCCCCC3)cc2)c1C	8.7	.	8.4	7.3	14.2	7.6
CC1CC1c1ccc(/C=C(\C#N)C(=O)Nc2cccc(Cl)c2Cl)o1 (stereo not given)	3.6	37.7	-12.9	1.9	-2.1	20.9
COc1cc2c(cc1OC)CN(C(=O)COc1ccc(C)c(C)c1)CC2	-1.1	0.2	22.1	10.6	23.2	55.5*
COc1ccc2c(c1)C(=O)[C@@H](O)[C@H](c1ccc(OC)c(Br)c1)O2	76.6*	-26.8	-15.4	34.7	26.3	-19.2
Cc1cc2cc(C)c3nnc(SCC(=O)NCc4ccc5c(c4)OCO5)n3c2cc1C	-7.3	-3.2	-19.8	-11.6	22.8	16.9
Brc1cccc(CSc2nnc(-c3ccncc3)o2)c1	-6.7	21.2	80.7*	6.2	29.8	.
CCn1c(=O)cc(C(=O)OC)sc1=Nc1ccc(F)c(F)c1	-3.5	11.0	2.7	-0.1	19.2	1.7
N#Cc1ccccc1Cn1cc(/C=N/Nc2ccc([N+](=O)[O-])cn2)c2ccccc21	9.9	17.2	-6.5	29.3	28.2	64.4*
Cc1cccc(CCNC(=O)CN(C)S(=O)(=O)c2cnc[nH]2)c1	-8.8	-1.1	-1.5	8.8	5.7	-7.6
O=C(COC(=O)c1cc2ccccc2oc1=O)Nc1cccc(Br)c1	-1.6	0.5	.	17.0	7.4	-15.7
C/C(=N\Nc1nc2ccccc2[nH]1)c1ccccn1	92.0*	.	-0.8	25.3	31.7	41.9
CN(C)CCN(C(=O)c1ccc(S(=O)(=O)N(C)c2ccccc2)cc1)c1nc2cc3c(cc2s1)OCO3	-0.9	3.7	0.3	14.0	13.1	57.1*
c1csc(-c2csc3ncnc(NCCCN4CCOCC4)c23)c1	76.2*	0.2	-4.0	10.1	21.8	-40.8
COc1ccc(C(=O)Nc2ccccc2)cc1NC(=O)c1ccc([N+](=O)[O-])cc1	11.4	-9.3	15.2	33.0	38.8	60.9*
Cc1nn(C)c(C)c1CN(C)S(=O)(=O)c1ccc2ccccc2c1	108.8*	5.1	.	3.0	9.3	.
CN1CCC(NC(=O)Nc2cccc(C(F)(F)F)c2)CC1	-7.7	-28.5	-17.0	8.4	-18.1	.
CC(C)C[C@H](NC(=O)c1ccc(OC2CCN(C(=O)C3CC3)CC2)cc1)C(N)=O	-2.1	-9.7	18.8	10.5	18.0	-4.0
COc1ccc(C(=O)C2CCN(C(=S)NCCc3ccccc3)CC2)cc1	-0.9	-2.9	1.4	12.0	-0.4	4.4
CCCCn1c(SCC(N)=O)nc2sc3c(c2c1=O)CCC3	-0.3	98.7*	6.9	7.7	-0.8	-10.1
Cc1nc2ccc(NC(=O)c3ccco3)cc2nc1C	1.6	5.5	11.3	10.0	-13.6	.
NC(=O)C1CCN(C(=O)CSc2nc3ccccc3o2)CC1	.	.	4.3	-8.4	11.1	-4.1
SMILES	Beta cell apopt	CSC inhib	Calb FLC	NLRP3 yeast inh	Mdm2 MdmX PPI	T cruzi inh
Clc1ccc(CNCCCSc2ncccn2)cc1Cl	-0.2	-9.5	-22.3	19.3	-13.2	56.3*
CCOc1ccc(C(=O)c2cc([N+](=O)[O-])ccc2N2CCOCC2)cc1	79.1*	58.2	-10.7	.	.	-5.0
Cc1cn(S(=O)(=O)c2cc(Br)ccc2Br)cn1	-2.6	-2.3	10.3	0.4	4.1	-0.8
COc1ncnc(NS(=O)(=O)c2ccc(N)cc2)c1OC	.	-0.8	.	16.2	1.1	.
CCCCCCCCCCCCN1[C@@H](CC(C)=O)c2cc(F)ccc2S1(=O)=O	6.2	79.5*	3.0	0.1	12.0	21.3
O=C(NCc1ccc(F)cc1)c1ccc(CS(=O)(=O)Cc2ccccc2F)o1	2.7	-7.5	94.6*	16.8	-17.2	3.7
Cc1cc2cc(CN3C(=O)c4ccccc4C3=O)ccc2n1C	99.7*	19.4	6.1	7.5	5.1	83.0*
COc1cccc(/C=C/c2nc(C#N)c(NCC(C)C)o2)c1	11.4	128.4*	0.5	32.2	0.4	9.1
Cc1noc(C)c1C(=O)N1CCC(C(=O)c2ccc(F)cc2F)CC1	-3.2	-6.9	10.9	0.7	17.3	-9.3
Cc1nc2ccccc2n1Cc1ccc(Br)cc1	96.1*	-1.2	-18.5	19.3	-0.2	-68.5
COc1cc(/C=N/NC(=O)c2ccccc2O)ccc1OCC(=O)Nc1ccccc1	4.9	-5.6	6.8	15.4	-28.9	-5.3
N#Cc1ncc(-c2ccc3c(c2)OCCOCCOCCOCCO3)nc1C#N	-0.5	24.9	-6.4	-14.1	34.5	11.2
Nc1c2c(nc3sc4c(c13)CCCCC4)CCCCC2	26.7	71.5	95.2*	17.2	-93.3	3.5
O=C(CSc1ccc(-c2ccccn2)nn1)c1ccccc1	-1.4	15.7	45.5	-14.9	13.3	6.4
COC(=O)C1(Cc2ccccc2)NC(c2ccc(F)cc2)C2C(=O)N(C)C(=O)C21 (stereo not given)	1.3	20.0	-2.7	20.0	-22.4	7.5
CC1(C)CC(=O)C2=C(C1)OC(N)=C(C#N)C21C(=O)N(CN2CCOCC2)c2ccccc21 (stereo not given)	-2.2	-15.3	-5.5	12.0	-12.0	-5.1
COc1cc(/C=C/C(=O)OCC(=O)NC(C)c2ccccc2)cc(OC)c1OC (stereo not given)	-6.4	-11.8	.	9.8	-13.5	.
NS(=O)(=O)c1ccc(N2CCOCC2)c(C(=O)NCCCSc2ccccc2)c1	0.4	.	.	9.1	27.6	.
Cc1nn(C)c(C(=O)Nc2ccc(S(=O)(=O)NC34CC5CC(CC(C5)C3)C4)cc2)c1Br	36.3	.	0.9	3.1	47.6	59.2*
CN1CCc2cc3c(c4c2[C@H]1[C@H](O)c1ccccc1-4)OCO3	71.8	14.5	94.5*	35.6	23.2	41.8
CN1CCN(c2ccc(S(=O)(=O)N3CCCCC3)cc2NC(=O)/C=C/c2ccc(Cl)c([N+](=O)[O-])c2)CC1	.	98.4*	1.3	29.6	45.3	59.7*
O=C(CN1CCN(c2ccc(O)cc2)CC1)Nc1ccc(SC(F)F)cc1	6.0	133.7*	3.1	25.9	20.3	-16.2
Oc1ccc(CN2CCCCC2)c2cccnc12	5.3	23.3	103.0*	4.8	49.9	68.3*
COc1ccc(C(=O)N/N=C/c2sc3ccccc3c2O)cc1	96.2*	?	27.4	.	.	12.2

Screening results as filed in PubChem.
